In ChEMBL document CHEMBL1157658, “Structure-activity relationship of (N)-Methanocarba phosphonate analogues of 5'-AMP as cardioprotective agents acting through a cardiac P2X receptor” (J Med Chem, 2010):
pEC50: −log10 of the molar value. Active and inactive are the calls of the source. No cut-off for these calls is given here.

Experiments:
1321-N1 = experiment: Induction of calcium flux in human 1321N1 cells at 10 uM by FLIPR assay; format: functional, cell-based
P2Y purinoceptor 1 [1] = target: T1, P2Y purinoceptor 1 (Homo sapiens, UniProt P47900); experiment: Activation of human P2Y1 receptor expressed in human 1321N1 cells assessed as induction of calcium flux up to 10 uM by FLIPR assay; format: functional, cell-based
T1 sequence (P47900 whole entry): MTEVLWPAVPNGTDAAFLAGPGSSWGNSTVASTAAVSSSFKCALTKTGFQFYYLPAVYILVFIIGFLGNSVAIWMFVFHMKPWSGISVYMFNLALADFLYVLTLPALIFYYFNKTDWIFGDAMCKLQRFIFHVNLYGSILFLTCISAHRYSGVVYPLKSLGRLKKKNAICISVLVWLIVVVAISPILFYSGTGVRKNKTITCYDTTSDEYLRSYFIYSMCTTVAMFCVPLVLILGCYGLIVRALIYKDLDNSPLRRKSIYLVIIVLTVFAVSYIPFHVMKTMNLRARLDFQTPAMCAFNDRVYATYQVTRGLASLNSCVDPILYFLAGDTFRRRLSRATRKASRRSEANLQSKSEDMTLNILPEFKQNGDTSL
Summary of the method: (§1)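 1321N1 human astrocytoma cells stably expressing hP2Y1, grown overnight at 37 °C, 5% CO2 (to ~80% confluency), loaded with calcium-4 dye plus probenecid (no wash), 1 h at rt. Compounds diluted in Hank's buffer pH 7.2, tested up to 10 μM; FLIPR-Tetra at rt, ex 485/em 525 nm, duplicates. Response is peak fluorescence minus pre-exposure basal.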

Mus musculus [2] = experiment: Cardioprotective effect in calsequestrin transgenic mouse model of severe cardiomyopathy and heart failure assessed as improvement of echocardiography-derived fractional shortening at 3.3 uM, sc administered per day via minipump measured after 28 days by transthoracic echocardiographic analysis; format: functional
Summary of the method: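 CSQ-overexpressing transgenic mice (lethal heart failure near 3 months); analogue dissolved at 3.3 μM in sterile saline/PBS pH 7.4 (200 μL pump load), sterile-filtered, infused subcutaneously by mini-osmotic pump at 6 μL/day for 28 days; vehicle-infused CSQ controls. Under 1% isoflurane, M-mode echocardiography gave LVEDD, LVESD and FS ((LVEDD-LVESD)/LVEDD), averaged over >3 cardiac cycles; one-way ANOVA with post-test.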

Mus musculus [3] = experiment: Cardioprotective effect in calsequestrin transgenic mouse model of heart failure assessed as increased shortening of heart septum and left ventricular free wall at 3.3 uM, sc administered per day via minipump measured after 28 days by transthoracic echocardiographic analysis; format: functional, organism-based
Summary of the method: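 Calsequestrin-overexpressing transgenic mice (hypertrophy, lethal heart failure near 3 months). Compound at 3.3 μM in sterile saline/PBS pH 7.4, filter-sterilized, infused subcutaneously via osmotic minipump at 6 μL/day for 28 days; saline-infused controls. Under 1% isoflurane, M-mode echocardiography gave LVEDD, LVESD and FS = (LVEDD−LVESD)/LVEDD, averaged over >3 cardiac cycles; mean ± SE, one-way ANOVA with post-test.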

P2Y purinoceptor 1 [4] = target: T1, P2Y purinoceptor 1; experiment: Activation of human P2Y1 receptor expressed in human 1321N1 cells assessed as induction of calcium flux by FLIPR assay; format: functional, cell-based
P2Y purinoceptor 1 [5] = target: T1, P2Y purinoceptor 1; experiment: Activation of human P2Y1 receptor expressed in human 1321N1 cells assessed as induction of calcium flux by FLIPR assay relative to 2-MeSADP; format: functional, cell-based; summary of the method: as §1
P2Y purinoceptor 1 [6] = target: T1, P2Y purinoceptor 1; experiment: Agonist activity at human P2Y1 receptor expressed in human 1321N1 cells by PLC assay; format: functional, cell-based

SMILES | Activity (P2Y purinoceptor 1 [1]) | Activity (Mus musculus [2]) | also measured
CSc1nc(N)c2ncn([C@@H]3O[C@H](COP(=O)(O)OP(=O)(O)O)[C@@H](O)[C@H]3O)c2n1 | – | – | Activity (1321-N1): inactive
Nc1nc(Cl)nc2c1ncn2[C@H]1[C@H](O)[C@H](O)[C@@]2(/C=C/P(=O)(O)O)C[C@H]12 | inactive | 12.12% | –
Nc1ncnc2c1ncn2[C@H]1[C@H](O)[C@H](O)[C@@]2(CP(=O)(O)O)C[C@H]12 | inactive | 16.23% | –
Nc1nc(Cl)nc2c1ncn2[C@H]1[C@H](O)[C@H](O)[C@@]2(CCP(=O)(O)O)C[C@H]12 | inactive | 19.26% | –
CP(=O)(O)C[C@]12C[C@@H]1[C@@H](n1cnc3c(N)nc(Cl)nc31)[C@H](O)[C@@H]2O | inactive | 15% | –
Nc1nc(Cl)nc2c1ncn2[C@H]1[C@H](O)[C@H](O)[C@@]2(CP(=O)(O)O)C[C@H]12 | inactive | 20.25% | Activity (Mus musculus [3]): Active
Nc1ncnc2c1ncn2[C@H]1[C@H](O)[C@H](O)[C@@]2(/C=C/P(=O)(O)O)C[C@H]12 | inactive | 13.88% | –
Nc1nc(Cl)nc2c1ncn2[C@H]1[C@H](O)[C@H](O)[C@@]2(COP(=O)(O)O)C[C@H]12 | – | 15.47% | pEC50 (P2Y purinoceptor 1 [4]): 6.14; %max (P2Y purinoceptor 1 [5]): 80%; pEC50 (P2Y purinoceptor 1 [6]): 5.72
Nc1ncnc2c1ncn2[C@H]1[C@H](O)[C@H](O)[C@@]2(CCP(=O)(O)O)C[C@H]12 | inactive | 11.15% | –
